According to publication PMC4332869 (Cancer chemotherapy and pharmacology, 2010):
Read-outs that look alike come from different tables or passages of the source.

Key:
A375 cell line = assay: Anti-proliferative response in cells grown in culture; assay type: cell-based, human; settings: data not shown
[1] = Plasma pharmacokinetics in A375 tumor-bearing nude mice; assay type: in vivo, mouse; settings: for AUC: AUC0–24 h
Summary of the method: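 Tumor-bearing nude mice got oral 5 or 10 mg/kg once, or 10 mg/kg daily for 7 days (tumors ≥600 mm3), as suspension in 1% Tween 80/PBS. Plasma came by cardiac exsanguination under isoflurane at 0.5–24 h (single) or 1–24 h after the last dose, n = 4. Acetonitrile/methanol extraction with analog internal standard. LC/MS/MS MRM, N-desmethyl m/z 445→287. Noncompartmental analysis; AUC by trapezoidal rule.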

patients = settings: ref [1], cited from earlier work
[2] = cited from earlier work; for AUC: AUC0–12 h
[3] = system: tumor ERK phosphorylation (MEK1/2 inhibition); assay: Inhibition of tumor ERK phosphorylation by western blot; assay type: in vivo, mouse; settings: A375 tumor
Summary of the method: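 Male athymic BALB/c nude mice carrying s.c. rear-flank A375 xenografts (5 million cells in 4:1 serum-free RPMI:Matrigel), tumors ≥400 mm3, got one oral gavage of 5 or 10 mg/kg in 1% Tween 80/PBS. Four mice were killed per time point (0.5–24 h). Frozen tumor was sonicated in Triton/Tris pH 7.5 lysis buffer, then SDS-PAGE with pERK/ERK immunoblot. % inhibition = 100×(1 − treated pERK/ERK ÷ vehicle pERK/ERK).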

[4] = system: A375 human melanoma xenograft tumors; assay: Tumor apoptosis; assay type: in vivo, mouse; settings: A375 xenograft tumor sections, versus vehicle
Summary of the method: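 A375 xenograft tumors from oral-dosed and vehicle nude mice were formalin-fixed and paraffin-embedded, then cut into 5 μm sections. Sections were stained by TUNEL (TMR red in situ cell death kit) for apoptosis and by H&E for necrotic area, then imaged by fluorescence microscopy.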

[5] = Tissue and tumor distribution in A375 tumor-bearing nude mice; assay type: in vivo, mouse; settings: for P:TAUC: plasma to tissue AUC ratio
[6] = metabolite in mouse plasma, AZD6244 5 mg/kg single oral dose
[7] = metabolite in mouse plasma, AZD6244 10 mg/kg once daily 7 days, steady state
[8] = metabolite in mouse plasma, AZD6244 10 mg/kg single oral dose
[9] = mouse plasma, 5 mg/kg single oral dose
[10] = mouse plasma, 10 mg/kg oral once daily 7 days, steady state
[11] = mouse plasma, 10 mg/kg single oral dose
[12] = nude, mouse, plasma, po, 5 mg/kg
[13] = nude, mouse, plasma, po, 10 mg/kg
[14] = human plasma, 100 mg single dose, ref Adjei et al. [1]

Compound: O=C(NOCCO)c1cc2[nH]cnc2c(F)c1Nc1ccc(Br)cc1Cl [AZD6244-N-desmethyl]
- potency of cellular growth inhibition in vitro relative to parent (A375 cell line): approximately twice the potency of the parent
- AUC0–24 h [1, 6]: 3,597 ng/(mL h)
- Cmax [1, 6]: 505 ng/mL
- T1/2γ [1, 6]: 3.68 h
- Tmax [1, 6]: 1.0 h
- AUC0–24 h [1, 7]: 3,709 ng/(mL h)
- Cmax [1, 7]: 554 ng/mL
- T1/2γ [1, 7]: 2.37 h
- Tmax [1, 7]: 1.0 h
- AUC0–24 h [1, 8]: 4,993 ng/(mL h)
- Cmax [1, 8]: 865 ng/mL
- T1/2γ [1, 8]: 2.79 h
- Tmax [1, 8]: 2.0 h

Compound: Cn1cnc2c(F)c(Nc3ccc(Br)cc3Cl)c(C(=O)NOCCO)cc21 [AZD6244]
- patients with stable disease of five or more months (patients; 9 of 54 patients): 16%
- tolerability (patients; most common toxicity skin rash, diarrhea, nausea and fatigue): well tolerated
- T1/2γ [1, 9]: 2.81 h
- AUC [1, 9]: 11,910 ng/(mL h)
- T1/2γ [1, 10]: 2.29 h
- AUC [1, 10]: 17,525 ng/(mL h)
- T1/2γ [1, 11]: 2.62 h
- AUC [1, 11]: 18,976 ng/(mL h)
- CL/F [1, 12]: 6.67 mL/min/kg
- Cmax [1, 12]: 2970 ng/mL
- Tmax [1, 12]: 0.5 h
- Vd/F [1, 12]: 1.7 L/kg
- CL/F [1, 13]: 8.33 mL/min/kg
- Cmax [1, 13]: 3350 ng/mL
- Tmax [1, 13]: 2 h
- Vd/F [1, 13]: 2 L/kg
- human AUC ([2]; clinical exposure compared with mouse 10 mg/kg once daily, ref [1]): 10,012 ng/(mL h)
- AUC [2, 14]: 3,124 ng/(mL h)
- Cmax [2, 14]: 807 ng/mL
- T1/2γ [2, 14]: 4.5 h
- AUC ([2]; human plasma, 100 mg steady state, ref Adjei et al. [1]): 5,006 ng/(mL h)
- AUC0–12 h ([2]; humans given 100 mg AZD6244 free-base suspension BID, ref [1]): 3,124 ng/(mL h)
- AUC0–12 h ([2]; humans given 200 mg AZD6244 free-base suspension BID, ref [1]): 5,234 ng/(mL h)
- peak inhibition of phosphorylated ERK ([3]; 5 mg/kg single dose): 72%
- peak inhibition of phosphorylated ERK ([3]; 10 mg/kg single dose): 80%
- apoptotic cells as measured by TUNEL [4]: slight increase in apoptotic cells as measured by TUNEL, this increase was not statistically significant
- necrotic area [4]: no difference in necrotic area
- AUC0–12 h ([5]; gut, 5 mg/kg, single dose): 5,008 ng/(g h)
- AUC0–12 h ([5]; gut, 10 mg/kg, single dose): 6,845 ng/(g h)
- AUC0–12 h ([5]; gut, 10 mg/kg, steady state): 2,278 ng/(g h)
- AUC0–12 h ([5]; liver, 5 mg/kg, single dose): 4,356 ng/(g h)
- Cmin ([5]; liver, 5 mg/kg, single dose): 299 ng/g
- AUC0–12 h ([5]; liver, 10 mg/kg, single dose): 8,028 ng/(g h)
- Cmin ([5]; liver, 10 mg/kg, single dose): 110 ng/g
- AUC0–12 h ([5]; liver, 10 mg/kg, steady state): 6,781 ng/(g h)
- Cmin ([5]; liver, 10 mg/kg, steady state): 100 ng/g
- ratio of free drug in plasma to free drug in tissue (fB/fT) ([5]; mouse, single oral dose): 1.8
- AUC0–12 h ([5]; muscle, 10 mg/kg, single dose): 667 ng·h/g
- Cmin ([5]; muscle, 10 mg/kg, single dose): 896 ng/g
- Cmin ([5]; muscle, 10 mg/kg, steady state): 1,649 ng/g
- Cmax ([5]; nude, mouse, gut, po, 5 mg/kg, single dose): 1220 ng/g
- Cmax ([5]; nude, mouse, gut, po, 10 mg/kg, single dose): 1930 ng/g
- Cmax at 1 week ([5]; nude, mouse, gut, po, 10 mg/kg, steady state): 6780 ng/g
- half-life ([5]; nude, mouse, gut, po, 10 mg/kg, t1/2, gut, single dose): 1 h
- Tmax ([5]; nude, mouse, liver, lung, kidney, gut, muscle, skin, tumor, po, 10 mg/kg): 0.5 to 2 h
- Cmax ([5]; nude, mouse, lung, po, 5 mg/kg, single dose): 206 ng/g
- Cmax ([5]; nude, mouse, lung, po, 10 mg/kg, single dose): 327 ng/g
- half-life ([5]; nude, mouse, lung, po, 10 mg/kg, t1/2, lung, single dose): 1 h
- Cmax at 1 week ([5]; nude, mouse, muscle, po, 10 mg/kg, steady state): 2040 ng/g
- Cmax ([5]; nude, mouse, skin, po, 5 mg/kg, single dose): 136 ng/g
- Cmax ([5]; nude, mouse, skin, po, 10 mg/kg, single dose): 169 ng/g
- Cmax ([5]; nude, mouse, tumor, po, 5 mg/kg, single dose): 501 ng/g
- Cmax ([5]; nude, mouse, tumor, po, 10 mg/kg, single dose): 861 ng/g
- Cmax ([5]; nude, mouse, tumor, po, 10 mg/kg, steady state): 487 ng/g
- P:TAUC ([5]; gut, 5 mg/kg, single dose): 2.28
- P:TAUC ([5]; gut, 10 mg/kg, single dose): 2.66
- P:TAUC ([5]; gut, 10 mg/kg, steady state): 7.41
- P:TAUC ([5]; liver, 5 mg/kg, single dose): 2.62
- P:TAUC ([5]; liver, 10 mg/kg, single dose): 2.27
- P:TAUC ([5]; liver, 10 mg/kg, steady state): 2.49
- P:TAUC ([5]; lung, 5 mg/kg, single dose): 10.55
- P:TAUC ([5]; lung, 10 mg/kg, single dose): 7.45
- P:TAUC ([5]; muscle, 5 mg/kg, single dose): 14.06
- P:TAUC ([5]; muscle, 10 mg/kg, single dose): 27.33
- P:TAUC ([5]; muscle, 10 mg/kg, steady state): 18.16
- P:TAUC ([5]; skin, 5 mg/kg, single dose): 14.25
- P:TAUC ([5]; skin, 10 mg/kg, single dose): 16.56
- P:TAUC ([5]; tumor, 5 mg/kg, single dose): 3.17
- P:TAUC ([5]; tumor, 10 mg/kg, single dose): 3.82
- P:TAUC ([5]; tumor, 10 mg/kg, steady state): 4.45
- AUC0–12 h ([5]; skin, 5 mg/kg, single dose): 802 ng·h/g
- AUC0–12 h ([5]; tumor, 5 mg/kg, single dose): 3,601 ng/(g h)
- Cmin ([5]; tumor, 5 mg/kg, single dose): 44 ng/g
- AUC0–12 h ([5]; tumor, 10 mg/kg, single dose): 4,776 ng/(g h)
- Cmin ([5]; tumor, 10 mg/kg, single dose): 130 ng/g
- Cmin ([5]; tumor, 10 mg/kg, steady state): 52 ng/g
